Assay results from ChEMBL document CHEMBL4680373, “Evaluation of 5-(Trifluoromethyl)-1,2,4-oxadiazole-Based Class IIa HDAC Inhibitors for Huntington's Disease” (ACS Med Chem Lett, 2021).
pIC50: −log10 of the molar value.

Experiments:
[1] = Time during which drug concentration exceeds the IC50 for inhibition of human Class 2A HDAC in C57BL/6J mouse brain at 100 mg/kg, po administered via gavage by LC-MS/MS analysis; format: organism-based; conditions: in vivo
In short: (§1)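 Single oral gavage doses of 10, 30 or 100 mg/kg were given to C57/BL6 mice. Brain and blood were sampled from 0.25 to 12 h and compound measured by LC-MS/MS. The time that total brain exposure stayed above the class IIa cellular IC50 was then estimated.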

[2] = target: T1, Protein deacetylase HDAC6 (Homo sapiens, UniProt Q9UBN7); test: Inhibition of HDAC6 (unknown origin) expressed in human HEK-Freestyle cells using Boc-Lys(Ac) as substrate by fluorogenic assay; format: cell-based
T1 sequence (Q9UBN7 whole entry): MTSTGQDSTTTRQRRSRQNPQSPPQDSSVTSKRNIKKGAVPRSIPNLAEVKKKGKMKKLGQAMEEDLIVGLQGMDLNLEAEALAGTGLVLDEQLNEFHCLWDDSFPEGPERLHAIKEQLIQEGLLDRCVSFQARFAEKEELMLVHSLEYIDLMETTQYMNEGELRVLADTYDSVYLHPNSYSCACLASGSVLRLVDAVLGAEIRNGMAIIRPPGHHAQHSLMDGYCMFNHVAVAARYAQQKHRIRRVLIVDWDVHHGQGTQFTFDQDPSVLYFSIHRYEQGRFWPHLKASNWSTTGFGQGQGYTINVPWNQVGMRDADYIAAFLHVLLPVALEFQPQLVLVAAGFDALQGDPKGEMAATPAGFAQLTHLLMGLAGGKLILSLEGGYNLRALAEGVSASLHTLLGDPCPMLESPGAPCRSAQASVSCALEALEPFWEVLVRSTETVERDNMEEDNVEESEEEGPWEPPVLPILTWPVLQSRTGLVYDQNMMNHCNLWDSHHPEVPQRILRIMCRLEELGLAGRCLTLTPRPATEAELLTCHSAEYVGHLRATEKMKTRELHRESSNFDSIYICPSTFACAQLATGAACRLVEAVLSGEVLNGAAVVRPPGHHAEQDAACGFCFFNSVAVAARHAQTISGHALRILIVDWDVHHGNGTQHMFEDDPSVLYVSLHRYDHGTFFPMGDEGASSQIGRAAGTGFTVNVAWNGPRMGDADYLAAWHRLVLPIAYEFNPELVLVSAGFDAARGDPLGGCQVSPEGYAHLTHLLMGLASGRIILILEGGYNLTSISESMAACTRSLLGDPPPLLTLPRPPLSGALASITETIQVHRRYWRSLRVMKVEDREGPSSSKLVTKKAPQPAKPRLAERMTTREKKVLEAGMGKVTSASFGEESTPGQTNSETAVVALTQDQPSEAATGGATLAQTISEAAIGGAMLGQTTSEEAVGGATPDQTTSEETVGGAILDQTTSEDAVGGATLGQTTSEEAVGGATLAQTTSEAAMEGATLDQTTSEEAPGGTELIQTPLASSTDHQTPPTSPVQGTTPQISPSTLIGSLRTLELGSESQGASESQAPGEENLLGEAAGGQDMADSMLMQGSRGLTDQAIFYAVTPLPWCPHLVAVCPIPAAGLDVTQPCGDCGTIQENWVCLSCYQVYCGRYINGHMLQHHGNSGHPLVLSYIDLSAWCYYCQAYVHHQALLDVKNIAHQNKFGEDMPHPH
In short: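 HDAC6 was supplied as lysate of HEK cells overexpressing the enzyme. Activity was read with the class I/IIb-specific fluorogenic substrate Boc-Lys-(Ac)-AMC. IC50 is the geometric mean of three experiments.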

[3] = target: Muscarinic acetylcholine receptor M1 (Homo sapiens) (UniProt P11229); test: Displacement of [3H]pirenzapine from human recombinant M1 receptor at 10 uM incubated for 1 hr by radiometric scintillation counting analysis
Chain of Muscarinic acetylcholine receptor M1 (Homo sapiens) (P11229 whole entry): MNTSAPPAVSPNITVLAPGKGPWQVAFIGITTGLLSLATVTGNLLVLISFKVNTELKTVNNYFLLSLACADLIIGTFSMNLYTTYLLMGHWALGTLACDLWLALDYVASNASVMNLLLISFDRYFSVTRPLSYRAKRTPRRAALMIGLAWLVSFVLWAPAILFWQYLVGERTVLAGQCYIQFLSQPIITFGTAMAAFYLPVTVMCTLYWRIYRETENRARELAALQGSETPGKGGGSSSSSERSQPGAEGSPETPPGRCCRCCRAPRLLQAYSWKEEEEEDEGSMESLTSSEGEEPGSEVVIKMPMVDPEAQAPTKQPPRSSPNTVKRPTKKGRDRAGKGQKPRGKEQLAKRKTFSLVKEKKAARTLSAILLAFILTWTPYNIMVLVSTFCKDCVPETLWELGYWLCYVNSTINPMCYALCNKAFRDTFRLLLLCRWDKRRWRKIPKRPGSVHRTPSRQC
In short: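 Broad selectivity panel of binding, cellular, functional and enzymatic assays run by a contract lab. Each test was done at a single 10 μM concentration and reported as percent inhibition.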

Cytochrome P450 3A4 = Cytochrome P450 3A4 (Homo sapiens, UniProt P08684); test: Inhibition of CYP3A4 in human liver microsomes using testosterone as substrate incubated for 30 mins by LC-MS/MS analysis; format: ADME
Chain of Cytochrome P450 3A4 (P08684 whole entry): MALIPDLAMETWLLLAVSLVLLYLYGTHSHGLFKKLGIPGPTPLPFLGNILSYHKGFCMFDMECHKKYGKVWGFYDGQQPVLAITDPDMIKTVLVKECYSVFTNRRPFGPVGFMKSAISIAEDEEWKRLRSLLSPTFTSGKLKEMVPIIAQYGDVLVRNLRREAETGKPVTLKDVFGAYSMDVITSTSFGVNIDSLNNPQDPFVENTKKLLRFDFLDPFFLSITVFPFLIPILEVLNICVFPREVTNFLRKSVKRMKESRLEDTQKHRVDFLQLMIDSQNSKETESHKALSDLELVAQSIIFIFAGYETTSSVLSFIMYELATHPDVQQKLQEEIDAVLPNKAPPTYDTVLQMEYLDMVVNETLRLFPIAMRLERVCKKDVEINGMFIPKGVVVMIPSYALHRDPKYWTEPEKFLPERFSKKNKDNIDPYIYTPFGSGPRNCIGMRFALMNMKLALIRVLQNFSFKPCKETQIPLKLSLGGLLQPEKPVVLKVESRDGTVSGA

[4] = In vivo inhibition of Class 1 HDAC in CBAxC57BL/6J mouse brain assessed as increase in histone H4 acetylation at 30 to 100 mg/kg, po bid for 14.5 days by western blot analysis; format: organism-based; conditions: 348 h, dose 30-100 mg/kg, time 14.5 day
In short: (§2)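 R6/2 and wild-type littermate mice of both sexes were dosed orally b.i.d. for 14.5 days with 10, 30 or 100 mg/kg or vehicle (10% w/v hydroxypropyl-β-cyclodextrin in 50 mM citrate buffer). Half-brains were collected 2 h after the last dose. Dot blots measured global and H4K12 acetylation; Western blots measured H3, H4 and tubulin acetylation. Genotypes were pooled.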

[5] = Unbound fraction in mouse brain; format: ADME, tissue-based
In short: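 Unbound fraction measured in mouse brain homogenate.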

[6] = Metabolic stability of the compound in human plasma; format: ADME, cell-free
[7] = Toxicity in CBAxC57BL/6J mouse assessed as effect on struggle by tail at 10 to 100 mg/kg, po bid for 14.5 days; format: organism-based; conditions: in vivo, 348 h, dose 10-100 mg/kg, time 14.5 day
In short: (§3)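 R6/2 HD mice and wild-type littermates, male and female, were dosed orally b.i.d. at 10, 30 or 100 mg/kg or with vehicle for 14.5 days. Vehicle was 10% (w/v) hydroxypropyl-β-cyclodextrin in 50 mM citrate buffer. Body weight, body temperature, passive observations and active manipulation scores were recorded. Blood and brain were collected 2 h after the final dose.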

[8] = In vivo inhibition of Class 1/2B HDAC in CBAxC57BL/6J mouse brain assessed as increase in global pan-acetylation at >=10 mg/kg, po bid for 14.5 days by dot blot technique; format: organism-based; conditions: 348 h, time 14.5 day; in short: as §2
[9] = Toxicity in CBAxC57BL/6J mouse assessed as effect on flaccidity at 10 to 100 mg/kg, po bid for 14.5 days; format: organism-based; conditions: in vivo, 348 h, dose 10-100 mg/kg, time 14.5 day; in short: as §3
[10] = Tmax in C57BL/6J mouse blood at 11.5 mg/kg, po administered via gavage by LC-MS/MS analysis; format: ADME, organism-based
[11] = Intrinsic Clearance in mouse liver microsomes; format: ADME, Microsome; conditions: read-out: CLH
[12] = Time during which drug concentration exceeds the IC50 for inhibition of human Class 2A HDAC in C57BL/6J mouse brain at 10 mg/kg, po administered via gavage by LC-MS/MS analysis; format: organism-based; conditions: in vivo; in short: as §1
[13] = Metabolic stability of the compound in mouse blood; format: ADME, tissue-based
[14] = Toxicity in CBAxC57BL/6J mouse assessed as effect on body weight at 10 to 100 mg/kg, po bid for 14.5 days; format: organism-based; conditions: in vivo, 348 h, dose 10-100 mg/kg, time 14.5 day; in short: as §3
[15] = Stability of the compound in 10% (w/v) hydroxypropyl-beta-cyclodextrin in 50 mM citrate buffer at pH 5 measured over 30 days; format: physicochemical; conditions: pH 5, 720 h, time 30 day

T>IC50 [1]: 14 h | pIC50 [2]: 4.66 | inhibition [3]: > 80% | pIC50 (Cytochrome P450 3A4): < 4.30 | fraction unbound [5]: 0.17 | Stabilty [6]: Stable | Tmax [10]: 30 min | CLint scaled [11]: 86 mL/min/kg | T>IC50 [12]: 4 h | Stabilty [13]: Stable | Stabilty [15]: Stable
SMILES: C[C@H](CN1CCC[C@@H]1C)NC(=O)c1ccc(-c2noc(C(F)(F)F)n2)cc1
Activity [4]: Toxic | Activity [7]: Non-Toxic | Activity [8]: Toxic | Activity [9]: Non-Toxic | Activity [14]: Non-Toxic
